Calls of active or inactive are those of the source. The rule behind the calls is not given here.
Tests used:
Tubulin = Tubulin (Sus scrofa, UniProt P02554+P02550); assay: Inhibition of pig brain tubulin polymerization by spectrophotometry
Summary of the method: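 Pig brain microtubule protein from three assembly/disassembly cycles, tubulin purified by phosphocellulose chromatography. Polymerization in PEM buffer (100 mM PIPES, 1 mM EGTA, 1 mM MgCl2) with 1 mM GTP and 5% glycerol at 37 °C, followed by light scattering at 340 nm.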

Bel-7402 = assay: Antiproliferative activity against human Bel7402 cells after 72 hrs by sulforhodamine B assay; type: functional, cell-based; conditions: Bel-7402, 72 h
Summary of the method: (§1)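 SRB survival assay: cells seeded in 96-well plates, exposed to a range of compound concentrations for 72 h, fixed with 10% TCA 1 h at 4 °C, stained with 0.4% (w/v) SRB 20 min at room temperature, washed with 1% acetic acid, dye solubilized in 10 mM Tris, absorbance at 510 nm.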

NCI-H460 = assay: Antiproliferative activity against human NCI-H460 cells after 72 hrs by sulforhodamine B assay; type: functional, cell-based; conditions: NCI-H460, 72 h; summary of the method: as §1
A-431 = assay: Antiproliferative activity against human A431 cells after 72 hrs by sulforhodamine B assay; type: functional, cell-based; conditions: A-431, 72 h; summary of the method: as §1
HT-29 = assay: Antiproliferative activity against human HT-29 cells after 72 hrs by sulforhodamine B assay; type: functional, cell-based; conditions: HT-29, 72 h; summary of the method: as §1
A549 = assay: Antiproliferative activity against human A549 cells after 72 hrs by sulforhodamine B assay; type: functional, cell-based; conditions: A549, 72 h; summary of the method: as §1
SK-OV-3 = assay: Antiproliferative activity against human SKOV3 cells after 72 hrs by sulforhodamine B assay; type: functional, cell-based; conditions: SK-OV-3, 72 h; summary of the method: as §1
KB = assay: Cell cycle arrest in human KB cells assessed as accumulation of cells at G2/M phase after 24 hrs by propidium iodide-based FACScan; type: functional
Summary of the method: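 Subconfluent KB cells exposed to a range of concentrations for 24 h. Adherent plus detached cells collected by trypsinization, fixed overnight in 70% ethanol, stained 30 min at 37 °C with propidium iodide 50 μg/mL plus DNase-free RNase A 50 μg/mL. 10000 cells per group analyzed by flow cytometry.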

Tubulin (Sus scrofa) = Tubulin (Sus scrofa) (UniProt P02554+P02550); assay: Displacement of colchicine from pig brain tubulin at 25 uM after 60 mins by fluorescence assay
Summary of the method: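 Tubulin (3 μM) preincubated with colchicine (3 μM) 30 min at 37 °C, then compound added (0–25 μM). Fluorescence spectra (excitation 365 nm, emission 435 nm) recorded after 60 min at 37 °C, buffer blank subtracted.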

Tubulin (Sus scrofa), sequence (P02550 whole entry, looked up): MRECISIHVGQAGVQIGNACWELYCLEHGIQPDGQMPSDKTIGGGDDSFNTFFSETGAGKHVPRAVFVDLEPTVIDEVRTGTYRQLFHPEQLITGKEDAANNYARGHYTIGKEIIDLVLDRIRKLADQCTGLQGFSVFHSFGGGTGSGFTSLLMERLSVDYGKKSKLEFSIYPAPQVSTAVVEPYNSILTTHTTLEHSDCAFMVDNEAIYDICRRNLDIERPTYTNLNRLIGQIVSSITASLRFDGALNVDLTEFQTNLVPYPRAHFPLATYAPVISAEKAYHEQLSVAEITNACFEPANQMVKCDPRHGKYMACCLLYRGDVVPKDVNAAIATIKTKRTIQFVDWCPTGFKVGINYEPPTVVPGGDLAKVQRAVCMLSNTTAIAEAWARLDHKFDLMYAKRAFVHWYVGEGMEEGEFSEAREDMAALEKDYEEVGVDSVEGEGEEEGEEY
Tubulin (Sus scrofa), sequence (P02554 whole entry, looked up): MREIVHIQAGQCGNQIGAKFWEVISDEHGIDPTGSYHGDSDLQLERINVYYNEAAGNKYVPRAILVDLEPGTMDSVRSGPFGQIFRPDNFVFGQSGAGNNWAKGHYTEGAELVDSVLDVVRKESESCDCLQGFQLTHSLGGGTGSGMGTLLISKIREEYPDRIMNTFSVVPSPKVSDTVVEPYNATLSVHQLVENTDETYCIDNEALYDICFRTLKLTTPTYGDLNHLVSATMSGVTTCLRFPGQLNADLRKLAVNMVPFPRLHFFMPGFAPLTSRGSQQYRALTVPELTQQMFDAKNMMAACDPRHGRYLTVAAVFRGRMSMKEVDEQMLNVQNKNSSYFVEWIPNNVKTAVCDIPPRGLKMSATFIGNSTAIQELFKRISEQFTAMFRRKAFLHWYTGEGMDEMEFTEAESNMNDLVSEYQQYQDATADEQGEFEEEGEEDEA

SMILES	IC50 (Tubulin)	IC50 (Bel-7402)	IC50 (NCI-H460)	IC50 (A-431)	IC50 (HT-29)	IC50 (A549)	IC50 (SK-OV-3)	EC50 (KB)	Activity (Tubulin (Sus scrofa))
Nc1ncc(-c2ccc(CN3CCCCC3)cc2)c(-c2ccccc2O)n1	> 50000 nM	> 10000 nM							
CCN(CC)c1ccc(-c2cnc(N)nc2-c2ccccc2O)cc1	5570 nM	100 nM	57 nM	76.6 nM	95.4 nM	241 nM	171 nM		
CCn1ccc2ccc(-c3cnc(N)nc3-c3ccccc3O)cc21	> 50000 nM	> 10000 nM							
CN1CCN(Cc2ccc(-c3cnc(N)nc3-c3ccccc3O)cc2)CC1	> 50000 nM	> 10000 nM							
Nc1ncc(-c2ccc(N3CCCC3)cc2)c(-c2ccccc2O)n1	> 50000 nM	> 10000 nM							
CCn1ccc2cc(-c3cnc(N)nc3-c3cc(OC)c(OC)cc3O)ccc21	> 50000 nM	> 10000 nM							
Cn1ccc2cc(-c3cnc(N)nc3-c3ccccc3O)ccc21	920 nM	50 nM	20.5 nM	21.7 nM	30.8 nM	48.2 nM	69.2 nM		
CCn1ccc2cc(-c3cnc(N)nc3-c3ccccc3O)ccc21	790 nM	16 nM	19 nM	20.3 nM	28.2 nM	62 nM	32 nM	20 nM	Active
CC(=O)O[C@H]1C(=O)[C@@]2(C)[C@H]([C@H](OC(=O)c3ccccc3)[C@]3(O)C[C@H](OC(=O)[C@H](O)[C@@H](NC(=O)c4ccccc4)c4ccccc4)C(C)=C1C3(C)C)[C@]1(OC(C)=O)CO[C@@H]1C[C@@H]2O [PACLITAXEL]			14.6 nM	9.2 nM	6.1 nM		14.5 nM	2 nM	
CCn1ccc2cc(-c3cnc(N)nc3-c3ccccc3O)cnc21	> 50000 nM	1000 nM							
Nc1ncc(-c2ccc(N3CCCCC3)cc2)c(-c2ccccc2O)n1	> 50000 nM	> 10000 nM							
CN(C)Cc1ccc(-c2cnc(N)nc2-c2ccccc2O)cc1	> 50000 nM	> 10000 nM							
CCn1ccc2c(-c3cnc(N)nc3-c3ccccc3O)cccc21	> 50000 nM	1000 nM							
CCn1ccc2cc(-c3cnc(N)nc3-c3ccc(OC)c(OC)c3O)ccc21	> 50000 nM	> 10000 nM							
COc1cc2c(c(OC)c1OC)-c1ccc(OC)c(=O)cc1[C@@H](NC(C)=O)CC2 [COLCHICINE]		40 nM	50.6 nM	53.2 nM	21.9 nM	37 nM	71.2 nM	10 nM	
CN1CCN(c2ccc(-c3cnc(N)nc3-c3ccccc3O)cc2)CC1	> 50000 nM	> 10000 nM							
Nc1ncc(-c2ccc(N3CCOCC3)cc2)c(-c2ccccc2O)n1	> 50000 nM	> 10000 nM							
CCn1ccc2cc(-c3cnc(N)nc3-c3cc(F)ccc3O)ccc21	800 nM	10 nM	25.8 nM	45.4 nM	41.8 nM	70.4 nM	56.1 nM		
Nc1ncc(-c2ccc(CN3CCOCC3)cc2)c(-c2ccccc2O)n1	> 50000 nM	> 10000 nM							
CCn1ccc2cc(-c3cnc(N)nc3-c3ccc(OC)cc3O)ccc21	> 50000 nM	> 10000 nM							
Nc1ncc(-c2ccc3[nH]ccc3c2)c(-c2ccccc2O)n1	> 50000 nM	> 10000 nM							
CCC1=C[C@@H]2CN(C1)Cc1c([nH]c3ccccc13)[C@@](C(=O)OC)(c1cc3c(cc1OC)N(C)[C@H]1[C@@](O)(C(=O)OC)[C@H](OC(C)=O)[C@]4(CC)C=CCN5CC[C@]31[C@@H]54)C2 [VINORELBINE]			43.7 nM	60 nM	11.9 nM	64.6 nM	26.7 nM	6 nM	inactive
CCN(C)c1ccc(-c2cnc(N)nc2-c2ccccc2O)cc1	2350 nM								
CCn1ccc2cc(-c3cnc(N)nc3-c3cc(OC)ccc3O)ccc21	> 50000 nM	> 10000 nM							
CC(C)n1ccc2cc(-c3cnc(N)nc3-c3ccccc3O)ccc21	5000 nM	80 nM	485 nM	760 nM	918 nM	1310 nM	760 nM		

— ChEMBL document CHEMBL1772999, “Synthesis and biological evaluation of 2,4,5-substituted pyrimidines as a new class of tubulin polymerization inhibitors” (J Med Chem, 2011)
